Experimental data collected from several papers.
Lines come from different studies, so protocols differ.
Target: 5'-AMP-activated protein kinase catalytic subunit alpha-2 (PRKAA2, Homo sapiens, UniProt P54646)

For `Cc1ccc(C(=O)NCc2ccsc2)cc1C#Cc1cn(C(C)C)c2ncnc(N)c12`, the activity vs control was 80% (enzyme activity, inhibitor; 1 µM).
`CCCCNc1ncc2c(-c3ccc(F)cc3)nn(C[C@H]3CC[C@H](N)CC3)c2n1` has an inhibition of 22.8% (target engagement in cells, inhibitor, chemoproteomics; 20 mM).
The remaining binding of `CC(=O)N1CCC(c2ccc(C(=O)NC(=N)N)cc2C(F)(F)F)CC1` is reported as 100% (cell-free assay, competition with immobilised ligand; 1 µM).
For `COc1cccc2c(NCc3ccccc3)nc(-n3c(N)nc4ccccc43)nc12`, the inhibition was 11.9% (target engagement in cells, inhibitor, chemoproteomics; 20 mM).
With `COc1cc(Cl)c(C(=O)N[C@@H](CN[C@H]2CC[C@@H](N)CC2)Cc2ccc(C#N)cc2)cc1-c1ccc(CN[C@H](C)c2ccc(C)cc2)o1` the remaining activity was 89% (enzyme activity, inhibitor; 1 µM).
With `CCN(CC)c1ccc(C2=NNC(=O)CC2C)cc1[N+](=O)[O-]` (stereo not shown) the remaining activity was 108% (enzyme activity, inhibitor; 10 µM).
With `Cc1cnc(NC2CCOCC2)nc1-n1cnc(C(=O)NC(CN)c2cc(F)cc(Cl)c2)c1` (stereo not shown) the remaining activity was 31% (enzyme activity, inhibitor, radiometric; 1 µM).
`COc1cc(-c2cc(-c3ccc(N4CCNCC4)cc3)cnc2C)cc(OC)c1OC` has an inhibition of 1% (enzyme activity, inhibitor; 1 µM).
`O=C(O)[C@H]1[C@H](Cn2nnc3ccccc3c2=O)CC[C@@H]1C(=O)c1ccc(OCCC2CCOCC2)cc1` gave a remaining binding of 100% (cell-free assay, competition with immobilised ligand; 1 µM).
`CCCOc1ccc(OC)c(F)c1C(=O)c1ccc(C(=O)N[C@@H]2CNC[C@H]2NC(=O)c2ccc3[nH]ncc3c2)cc1` has a remaining activity of 6% (enzyme activity, inhibitor; 0.75 µM).
The inhibition of `CCCS(=O)(=O)Nc1ccc(F)c(C(=O)c2c[nH]c3ncc(-c4ccc(Cl)cc4)cc23)c1F` is reported as under 20% (enzyme activity, inhibitor; 1 µM).
`CCCCN(CCCC)C(=O)CN1C[C@H](c2cc(OC)c3c(c2)OCO3)[C@@H](C(=O)O)[C@@H]1CC(C)(C)CCC` has a remaining binding of 100% (cell-free assay, competition with immobilised ligand; 1 µM).
With `Cc1ccc(NC(=O)c2ccc(C)c(C(F)(F)F)c2)cc1C#Cc1nn(C2CCC(O)CC2)c2ncnc(N)c12` (stereo not shown) the remaining signal was 90% (cell-free assay; 10 µM).
